Assay outcomes as filed in PubChem BioAssay.
IDE inh: inhibits human insulin-degrading enzyme in HEK cells; P14735; hit rate 0.41% among 320,000; AID 434962; inhibition, % at 5.59 µM; FAbetaB cleavage, fluorescence polarization;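 active = percent inhibition above the average of all tested compounds plus 3 SD, set per screening campaign, cut at about 16% in these data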;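 note: IDE supplied by intact live HEK cells; FP after avidin binding of uncleaved biotin substrate so inhibition keeps polarization high; 0% = DMSO wells and 100% = 60 µM reference IDE inhibitor Ii1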
HNF4A DNA FP: change in binding of human HNF4 alpha to DNA; AID 1224865; activity change, % at 10 µM; hit rate 0.3% among 360,000; HNF4a-FITC DNA binding, fluorescence polarization, 1 h; P41235; in the data active = activity change above about 30%, passing the limit was not always enough
Target sequence (P41235 whole entry, looked up): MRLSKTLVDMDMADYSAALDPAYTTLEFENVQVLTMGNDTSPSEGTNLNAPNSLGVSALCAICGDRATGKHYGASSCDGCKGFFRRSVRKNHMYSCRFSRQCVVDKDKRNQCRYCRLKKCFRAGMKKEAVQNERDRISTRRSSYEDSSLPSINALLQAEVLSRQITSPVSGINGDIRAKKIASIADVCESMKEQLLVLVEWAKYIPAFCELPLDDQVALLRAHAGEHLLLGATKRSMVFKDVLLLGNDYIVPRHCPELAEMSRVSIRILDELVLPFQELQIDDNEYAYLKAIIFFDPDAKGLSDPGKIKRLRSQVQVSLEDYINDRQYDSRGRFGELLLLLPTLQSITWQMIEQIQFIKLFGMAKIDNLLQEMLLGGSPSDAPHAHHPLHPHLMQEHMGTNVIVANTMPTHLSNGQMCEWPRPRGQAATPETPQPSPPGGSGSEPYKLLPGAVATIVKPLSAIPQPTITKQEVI
CSN deneddyl inh: CSN deneddylation inhibition; Q92905; Purified CSN, SCF-Nedd8-OG deneddylation, fluorescence polarization; inhibition, % at 12.5 µM; hit rate 0.38% among 360,000; AID 651999;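 active = pattern-corrected inhibition above about 35%, with an unprinted fluorescence ratio check between 0.5 and 1.5, limit read from the data, passing the limit was not always enough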;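 note: 0% = enzyme with substrate and 100% = substrate without enzyme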
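Material: human Csn5 produced in HEK293T cells; Input: enzyme 0.24 nM; Reagent: SCFSkp2-Nedd8OG substrate at 10 nM final; Dosing: 12.5 µM compound; Incubation: 90 min reaction at room temperature; Detection: fluorescence polarization of the substrate; Evaluation: % inhibition of substrate cleavage by Csn5; Control set: substrate-only high control, full reaction low control.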
TPT1 inhibitor: blocks Candida albicans tRNA 2'-phosphotransferase. recombinant caTPT1, FP RNA substrate dephosphorylation. inhibition, % at 5 µM. hit rate 0.81% among 300,000. AID 1962;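 active = inhibition above the mean of all tested compounds plus 3 SD, set per screening campaign, cut at about 24% in these data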;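 note: plate controls were DMSO alone for no effect and ferristatin control at 100 nM for full effect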
IDE act: boosts human insulin-degrading enzyme activity in HEK cells; FAbeta-B cleavage, fluorescence polarization; 0% vehicle, 100% cell-free pure enzyme wells; activation, % at 5.96 µM; hit rate 0.073% among 340,000; AID 493087;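 active = activation above the mean of all tested compounds plus 3 SD, set per screening campaign, cut at about 17% in these data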
The depositor's hits bear a star; nt = no result given. Sampled rows, rich in hits. Any-hit rate of the full collection: about 1.4%.

SMILES | IDE inh | HNF4A DNA FP | CSN deneddyl inh | TPT1 inhibitor | IDE act
CCN(CC)c1ccc(NC(=O)COC(=O)/C=C/c2nc3ccccc3s2)cc1 | 0.7 | 3.2 | 3.0 | -0.8 | 4.9
O=[N+]([O-])c1cccc(/C=N\N2CCN(Cc3ccccc3Cl)CC2)c1 | 2.1 | 42.0* | -6.5 | 4.5 | 4.5
NC(=S)c1cc2ccc(O)cc2oc1=O | nt | 33.6 | 46.5* | nt | -5.4
O=C(NCc1c(Cl)cccc1Cl)c1[nH]c(C(F)(F)F)nc1-c1ccccc1 | nt | -26.8 | 2.9 | nt | nt
O=[N+]([O-])c1ccc(NN=Cc2ccccc2O)nc1 | nt | 9.5 | -2.2 | nt | 5.7
Fc1cccc(CCN2CCNC[C@@H]2Cc2ccccc2)c1 | 3.1 | 2.5 | 38.2* | 0.1 | -5.8
COCCN1C(=O)Cc2c1nc(N)c1c(N)nc(N3CCN(c4ccc(F)cc4)CC3)c(C#N)c21 | -0.7 | 9.4 | 13.3 | 27.9* | 4.4
Cc1c(NC(=O)C2CCN(S(=O)(=O)c3ccc(Cl)cc3)CC2)c(=O)n(-c2ccccc2)n1C | -2.7 | 6.0 | -0.9 | 4.3 | 1.5
C=CCc1ccc(OCC(O)CN2CCCCC2)c(OC)c1 (stereo not drawn) | 0.2 | 50.3* | 1.1 | -2.9 | 4.7
O=C1c2ccccc2C(Nc2ccc(-c3nc4ccccc4[nH]3)cc2)N1Cc1ccco1 (stereo not drawn) | 5.2 | -1.2 | -2.0 | -0.7 | -13.3
COc1ccc(C2C(C#N)=C(C)NC3=C2C(=O)CC(C)(C)C3)cc1 (stereo not drawn) | 2.2 | 1.4 | 102.5* | -6.9 | -1.9
CN1c2ccccc2C(C)(C)C12C=Nc1c(cc(N3CCOCC3)c3ccccc13)O2 (stereo not drawn) | nt | -4.1 | 16.2 | nt | 3.1
COc1ccc(-c2nc3ccc(Cl)cn3c2CC(C)(C)C)cc1OC | nt | 7.0 | 2.9 | nt | nt
Cc1ccc(C2CC(=O)C=C(Nc3ccc(Cl)cc3)C2)cc1 (stereo not drawn) | 13.3 | 34.9* | 3.1 | -4.6 | 3.5
CCCCNC(=O)c1[nH]c(C2CCNCC2)nc1-c1cccc(C(F)(F)F)c1 | nt | 3.0 | 3.8 | nt | nt
CCOC(=O)Cn1c(=NC(=O)c2sc3ccccc3c2Cl)sc2cc(S(N)(=O)=O)ccc21 | 6.3 | -16.1 | 4.1 | 3.4 | -10.6
COc1ccc(NC(=O)CSc2nc3sc4c(c3c(=O)n2-c2ccc(OC)cc2)CCN(C)C4)cc1 | -1.5 | 5.9 | 97.9* | 2.3 | -2.9
Cc1ccc(Nc2nc(-c3ccc(C)cc3)c(CC(=O)O)s2)cc1 | -0.7 | 16.0 | 64.8* | 8.6 | -2.4
COC(=O)C[C@@H]1CC[C@H](NC(=O)Nc2ccc(F)cc2)[C@@H](CO)O1 | nt | 2.8 | -2.6 | nt | nt
CN(C)c1ccc(N=C/C=C2\N(C)c3ccccc3C2(C)C)cc1 | -1.8 | 22.5 | 11.6 | 9.4 | -13.4
CCOC(=O)c1csc(NC(=O)c2ccc3c(c2)OCCO3)n1 | -0.7 | 0.0 | -1.0 | 0.6 | -2.2
O=C(Nc1ccc2ccccc2c1)C(c1ccc(C(F)(F)F)cc1)n1c(=O)c(-c2cc3ccccc3[nH]2)nc2ccccc21 (stereo not drawn) | nt | 7.2 | 8.7 | nt | nt
COc1ccc(CCN2C(=O)COc3ccccc3C2C(=O)NC(C)(C)C)cc1OC (stereo not drawn) | nt | 0.1 | 1.9 | nt | nt
CCOC(=O)C1CCN(c2ncnc3c2cnn3C)CC1 | 0.5 | 100.9* | -1.7 | 3.8 | 4.7
CC(=O)C1=CCC(c2ccc(Cl)cc2)N(S(=O)(=O)c2ccccc2C)C1 (stereo not drawn) | nt | -0.3 | -1.0 | nt | nt
SMILES | IDE inh | HNF4A DNA FP | CSN deneddyl inh | TPT1 inhibitor | IDE act
COc1ccc(C2C=C(c3ccc(Cl)cc3)Nc3nc(NC(C)=O)nn32)cc1 (stereo not drawn) | 20.3* | nt | nt | -49.8 | nt
Cc1ccc(NC(=S)Nc2cccc3cnccc23)cc1C | 2.9 | 6.3 | 36.9* | 2.2 | -6.0
O=C(N/N=C/c1cccnc1)c1ccc(NC(=O)c2ccc(Cl)cc2)cc1 | 1.6 | 16.9 | 6.2 | -1.7 | -7.6
C#CCOCCOCCOCCNc1nc(N2CCN(C(=O)CCCCCCCCCCNC(=O)[C@@H](CCSC)n3cc(CCO)nn3)CC2)nc(N2CCN(C(=O)CCCCCCCCCCNC(=O)[C@H]([C@@H](C)CC)n3cc(CCCCN=C(N)N)nn3)CC2)n1 | 5.3 | 211.6 | 139.4* | -3.8 | 45.6*
N#Cc1c(-c2ccccc2)nc(SCC(=O)Nc2ccccc2)[nH]c1=O | 1.8 | -1.9 | -16.9 | -4.9 | 3.2
C#CCOCCOCCOCCNc1nc(N2CCN(C(=O)CCCCCCCCCCNC(=O)[C@H](CCCCN)n3cc(C[C@@H](C)CC)nn3)CC2)nc(N2CCN(C(=O)CCCCCCCCCCNC(=O)[C@H](CCCCN)n3cc(C[C@@H](C)CC)nn3)CC2)n1 | -1.9 | 187.2 | 106.1* | -0.6 | 39.8*
COc1ccc(C2C=C(c3ccc(Br)cc3)Nc3nc(N4C(=O)CCC4=O)nn32)cc1 (stereo not drawn) | 29.4* | -15.4 | -2.2 | -37.1 | -18.9
COc1ccc(N(C(=O)c2ccncc2)S(=O)(=O)c2ccccc2)cc1 | 1.9 | 1.5 | 1.0 | -4.9 | -5.3
CN(CC(=O)Nc1ccc(F)cc1)C(=O)CN1C(=O)NC(CCc2ccccc2)C1=O (stereo not drawn) | nt | 0.5 | 0.0 | nt | nt
CC1(c2nnc(Cc3ccccc3)o2)CC(c2c(Cl)cccc2Cl)=NO1 (stereo not drawn) | 5.9 | -2.0 | -6.2 | -1.1 | 39.4*
CCOC(=O)[C@]12CCCC=C1N(Cc1ccc(Cl)cc1Cl)C(=O)[C@H](CC(=O)N1CCN(C(=O)C3CC3)CC1)C2 | nt | 2.9 | 2.1 | nt | nt
C[C@H]1CN([C@@H](C)CO)C(=O)CCCn2cc(nn2)CO[C@@H]1CN(C)C(=O)Oc1ccccc1 | nt | -0.2 | 100.3* | nt | nt
CCOC(=O)c1c(CSC(=N)N)n(-c2ccc(C)cc2)c2cc(Br)c(OC(C)=O)cc12 | 2.0 | 0.2 | -0.5 | -7.0 | 18.4*
Cc1cccc(C)c1NC(=O)C1(C)CSCC(=O)N1Cc1ccco1 (stereo not drawn) | nt | 39.7* | 94.2* | nt | nt
CCOC(=O)c1c(CSC(=N)N)n(C)c2cc(Br)c(OC(C)=O)cc12 | -4.8 | -0.7 | 3.3 | -4.1 | 0.8
O=S1(=O)CC(O)C(O)CS1 (stereo not drawn) | nt | 4.1 | 0.1 | nt | nt
C#CCOCCOCCOCCNc1nc(N2CCN(C(=O)CCCCCCCCCCNC(=O)Cn3cc(C[C@@H](C)O)nn3)CC2)nc(N2CCN(C(=O)CCCCCCCCCCNC(=O)[C@H](CCCCN)n3cc(C[C@@H](C)CC)nn3)CC2)n1 | -3.7 | 140.4 | 86.8* | 2.0 | 30.3*
COc1cccc(/C=N/NC(=O)CNC(=O)C(c2ccccc2)c2ccccc2)c1O | -1.4 | -1.1 | 0.1 | 0.0 | 6.2
O=C(COC(=O)C1CC2C=CC1C2)NCc1ccco1 (stereo not drawn) | 0.7 | -10.9 | 35.3* | 8.6 | 2.9
O=C(N/N=C/c1ccc(N2CCOCC2)cc1)c1ccc(NS(=O)(=O)c2cccs2)cc1 | -1.6 | 0.3 | -2.3 | 2.2 | 3.3
